In brackets after ≈: the same amount, converted by molar mass. Activity calls are given as the source filed them. The calls are words filed in the database; no cut-off is given here.
What was measured:
[1] = target: Platelet-derived growth factor receptor beta (Homo sapiens) (UniProt P09619); experiment: Inhibition of PDGFR-beta (unknown origin) at 10 nM relative to control
Method in brief: (§1)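 Purified recombinant kinase domains run in ELISA on precoated poly(Glu,Tyr) 4:1 (20 µg/mL) with 10 µM ATP in 50 mM HEPES pH 7.4, 50 mM MgCl2, 0.5 mM MnCl2, 0.2 mM Na3VO4, 1 mM DTT; 1% DMSO control; 60 min at 37 °C. Phosphotyrosine read by PY99 antibody, HRP anti-mouse IgG, OPD/H2O2 at 490 nm; inhibition = [1−A490/A490control]×100%; two separate experiments.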

[2] = target: Angiopoietin-1 receptor (Homo sapiens) (UniProt Q02763); experiment: Inhibition of Tie-2 (unknown origin) at 100 nM relative to control
Method in brief: (§2)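 ELISA with purified recombinant kinase on plates precoated with poly(Glu,Tyr) 4:1 at 20 µg/mL. ATP 10 µM in HEPES pH 7.4 buffer with MgCl2, MnCl2, Na3VO4 and DTT. Run 60 min at 37 °C. Detected with anti-phosphotyrosine PY99, HRP secondary antibody and o-phenylenediamine, read at 490 nm. Inhibition % = [1 − A490/A490 control]×100. 1% DMSO as negative control.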

[3] = Solubility of compound; format: physicochemical
[4] = target: Ephrin type-A receptor 2 (Homo sapiens) (UniProt P29317); experiment: Inhibition of EPH-A2 (unknown origin) at 1000 nM relative to control; method in brief: as §1
[5] = target: Insulin-like growth factor 1 receptor (Homo sapiens) (UniProt P08069); experiment: Inhibition of IGF1R (unknown origin) at 100 nM relative to control; method in brief: as §1
NCI-H716 = experiment: Antiproliferative activity against FGFR2 amplified human NCI-H716 cells after 72 hrs by CCK8 assay; format: functional, cell-based; settings: NCI-H716, 72 h
Method in brief: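 Cells seeded at low density in growth medium and compounds added the next day. Incubated 72 h, then proliferation read by sulforhodamine B, MTT or CCK-8. IC50 obtained by four-parameter concentration-response curve fitting.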

[6] = target: Cyclin-dependent kinase 1 (Homo sapiens) (UniProt P06493); experiment: Inhibition of CDK1 (unknown origin) at 10 nM relative to control
[7] = target: Cyclin-dependent kinase 1 (Homo sapiens) (UniProt P06493); experiment: Inhibition of CDK1 (unknown origin) at 100 nM relative to control
[8] = target: Hepatocyte growth factor receptor (Homo sapiens) (UniProt P08581); experiment: Inhibition of c-Met (unknown origin) at 100 nM relative to control; method in brief: as §2
[9] = Efflux ratio of permeability in human Caco2 cells at 5 uM after 120 mins by LC-MS/MS analysis; format: ADME, cell-based; settings: Caco-2
Method in brief: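 Caco-2 (C2BBe1) monolayers grown to confluence on collagen-coated transwell polycarbonate membranes. Compound at 5 μM added apically or basolaterally in HBSS with 10 mM HEPES at pH 7.4 and 6.8. Duplicate samples taken at 120 min and analysed by LC-MS/MS. Efflux ratio = Papp(B→A)/Papp(A→B).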

[10] = target: Focal adhesion kinase 1 (Homo sapiens) (UniProt Q05397); experiment: Inhibition of FAK (unknown origin) at 10 nM relative to control; method in brief: as §1
[11] = target: ALK tyrosine kinase receptor (Homo sapiens) (UniProt Q9UM73); experiment: Inhibition of ALK (unknown origin) at 100 nM relative to control
[12] = target: ALK tyrosine kinase receptor (Homo sapiens) (UniProt Q9UM73); experiment: Inhibition of ALK (unknown origin) at 10 nM relative to control
[13] = target: Fibroblast growth factor receptor 2 (Homo sapiens) (UniProt P21802); experiment: Inhibition of FGFR2 (unknown origin) at 1000 nM relative to control; method in brief: as §1
[14] = target: Tyrosine-protein kinase ABL1 (Homo sapiens) (UniProt P00519); experiment: Inhibition of ABL (unknown origin) at 10 nM relative to control
[15] = target: Focal adhesion kinase 1 (Homo sapiens) (UniProt Q05397); experiment: Inhibition of FAK (unknown origin) at 100 nM relative to control; method in brief: as §1
[16] = target: Fibroblast growth factor receptor 2 (Homo sapiens) (UniProt P21802); experiment: Inhibition of FGFR2 in human SNU-16 cells assessed as decrease in ERK phosphorylation at 25 to 200 nM after 2 hrs by Western blot analysis; format: cell-based
Method in brief: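 SNU-16 cells exposed to compound for 2 h at 37 °C, lysed in 1× SDS sample buffer, resolved by 10% SDS-PAGE and blotted to nitrocellulose; probed for phospho-FGFR, FGFR2, phospho-ERK, ERK and GAPDH, then HRP anti-rabbit or anti-mouse IgG; enhanced chemiluminescence detection.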

ALK tyrosine kinase receptor (Homo sapiens), sequence (Q9UM73 19-1620 limits assumed): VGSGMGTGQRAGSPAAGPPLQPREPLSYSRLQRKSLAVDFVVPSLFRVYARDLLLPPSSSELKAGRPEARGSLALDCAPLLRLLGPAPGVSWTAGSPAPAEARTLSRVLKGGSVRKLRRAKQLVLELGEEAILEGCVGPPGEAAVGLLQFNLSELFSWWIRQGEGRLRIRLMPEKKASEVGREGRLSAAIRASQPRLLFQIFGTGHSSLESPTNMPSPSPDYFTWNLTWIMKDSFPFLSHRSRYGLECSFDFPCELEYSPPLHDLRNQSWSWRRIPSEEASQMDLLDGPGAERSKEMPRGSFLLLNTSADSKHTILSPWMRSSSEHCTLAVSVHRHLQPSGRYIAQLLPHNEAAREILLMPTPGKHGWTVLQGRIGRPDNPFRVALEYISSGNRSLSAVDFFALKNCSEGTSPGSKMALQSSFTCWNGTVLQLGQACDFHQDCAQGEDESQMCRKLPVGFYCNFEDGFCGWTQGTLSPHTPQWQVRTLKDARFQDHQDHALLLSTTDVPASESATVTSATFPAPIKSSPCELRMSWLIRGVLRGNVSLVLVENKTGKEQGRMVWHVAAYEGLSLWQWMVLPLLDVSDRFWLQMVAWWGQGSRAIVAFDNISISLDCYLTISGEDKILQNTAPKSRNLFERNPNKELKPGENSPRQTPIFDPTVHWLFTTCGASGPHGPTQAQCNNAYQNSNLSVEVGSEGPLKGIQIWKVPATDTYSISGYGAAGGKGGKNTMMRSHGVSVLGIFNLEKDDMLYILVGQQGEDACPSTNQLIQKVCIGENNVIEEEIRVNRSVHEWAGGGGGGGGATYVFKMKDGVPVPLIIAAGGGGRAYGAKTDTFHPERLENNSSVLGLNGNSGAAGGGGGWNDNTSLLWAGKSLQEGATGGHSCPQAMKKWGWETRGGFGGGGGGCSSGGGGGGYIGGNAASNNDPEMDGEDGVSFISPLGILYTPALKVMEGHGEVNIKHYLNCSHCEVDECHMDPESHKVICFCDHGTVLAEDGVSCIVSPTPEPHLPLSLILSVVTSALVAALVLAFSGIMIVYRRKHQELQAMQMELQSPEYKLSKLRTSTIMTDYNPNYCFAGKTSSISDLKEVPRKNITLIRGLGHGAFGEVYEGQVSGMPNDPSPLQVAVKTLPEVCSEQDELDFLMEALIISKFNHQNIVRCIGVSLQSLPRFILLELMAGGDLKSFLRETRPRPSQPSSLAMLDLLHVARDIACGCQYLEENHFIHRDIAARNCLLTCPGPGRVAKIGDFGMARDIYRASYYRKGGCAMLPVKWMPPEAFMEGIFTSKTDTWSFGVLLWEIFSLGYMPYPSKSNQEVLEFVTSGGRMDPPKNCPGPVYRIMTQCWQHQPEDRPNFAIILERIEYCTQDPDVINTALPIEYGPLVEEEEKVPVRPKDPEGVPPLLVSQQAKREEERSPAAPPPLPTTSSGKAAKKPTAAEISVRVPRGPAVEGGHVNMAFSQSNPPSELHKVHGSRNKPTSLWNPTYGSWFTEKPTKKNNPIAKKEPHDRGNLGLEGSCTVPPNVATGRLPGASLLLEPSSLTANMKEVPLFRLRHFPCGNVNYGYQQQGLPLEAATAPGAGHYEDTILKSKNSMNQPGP
Fibroblast growth factor receptor 2 (Homo sapiens), sequence (P21802 22-821 limits assumed): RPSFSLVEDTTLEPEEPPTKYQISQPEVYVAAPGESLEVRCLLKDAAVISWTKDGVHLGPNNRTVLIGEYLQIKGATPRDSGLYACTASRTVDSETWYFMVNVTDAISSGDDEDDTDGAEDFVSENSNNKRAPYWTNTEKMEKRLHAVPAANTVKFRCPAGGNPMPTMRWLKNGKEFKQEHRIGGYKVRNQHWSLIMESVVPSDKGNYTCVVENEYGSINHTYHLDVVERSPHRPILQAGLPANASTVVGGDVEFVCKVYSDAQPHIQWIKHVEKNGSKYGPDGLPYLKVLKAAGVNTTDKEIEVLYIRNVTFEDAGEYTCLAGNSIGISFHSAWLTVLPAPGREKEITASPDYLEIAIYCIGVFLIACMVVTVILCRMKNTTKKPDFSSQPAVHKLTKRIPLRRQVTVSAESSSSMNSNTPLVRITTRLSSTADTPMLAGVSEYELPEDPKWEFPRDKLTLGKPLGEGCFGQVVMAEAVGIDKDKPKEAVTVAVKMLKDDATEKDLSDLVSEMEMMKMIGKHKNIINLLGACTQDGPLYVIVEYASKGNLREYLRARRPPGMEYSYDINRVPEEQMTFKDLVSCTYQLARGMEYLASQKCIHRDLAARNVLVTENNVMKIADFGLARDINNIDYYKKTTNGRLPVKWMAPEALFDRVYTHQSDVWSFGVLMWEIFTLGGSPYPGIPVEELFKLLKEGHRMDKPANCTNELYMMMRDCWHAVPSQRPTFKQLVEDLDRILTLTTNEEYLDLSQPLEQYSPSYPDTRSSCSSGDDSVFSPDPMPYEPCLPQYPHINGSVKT
Cyclin-dependent kinase 1 (Homo sapiens), sequence (P06493 whole entry, looked up): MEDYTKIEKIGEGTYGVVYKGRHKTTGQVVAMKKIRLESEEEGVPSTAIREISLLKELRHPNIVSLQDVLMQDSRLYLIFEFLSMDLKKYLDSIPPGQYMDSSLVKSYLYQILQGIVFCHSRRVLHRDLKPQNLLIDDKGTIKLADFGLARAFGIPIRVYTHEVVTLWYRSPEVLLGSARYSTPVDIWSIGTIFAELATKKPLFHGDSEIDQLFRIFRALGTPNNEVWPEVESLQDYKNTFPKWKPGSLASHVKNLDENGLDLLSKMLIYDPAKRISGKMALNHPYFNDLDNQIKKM
Focal adhesion kinase 1 (Homo sapiens), sequence (Q05397 2-1052 limits assumed): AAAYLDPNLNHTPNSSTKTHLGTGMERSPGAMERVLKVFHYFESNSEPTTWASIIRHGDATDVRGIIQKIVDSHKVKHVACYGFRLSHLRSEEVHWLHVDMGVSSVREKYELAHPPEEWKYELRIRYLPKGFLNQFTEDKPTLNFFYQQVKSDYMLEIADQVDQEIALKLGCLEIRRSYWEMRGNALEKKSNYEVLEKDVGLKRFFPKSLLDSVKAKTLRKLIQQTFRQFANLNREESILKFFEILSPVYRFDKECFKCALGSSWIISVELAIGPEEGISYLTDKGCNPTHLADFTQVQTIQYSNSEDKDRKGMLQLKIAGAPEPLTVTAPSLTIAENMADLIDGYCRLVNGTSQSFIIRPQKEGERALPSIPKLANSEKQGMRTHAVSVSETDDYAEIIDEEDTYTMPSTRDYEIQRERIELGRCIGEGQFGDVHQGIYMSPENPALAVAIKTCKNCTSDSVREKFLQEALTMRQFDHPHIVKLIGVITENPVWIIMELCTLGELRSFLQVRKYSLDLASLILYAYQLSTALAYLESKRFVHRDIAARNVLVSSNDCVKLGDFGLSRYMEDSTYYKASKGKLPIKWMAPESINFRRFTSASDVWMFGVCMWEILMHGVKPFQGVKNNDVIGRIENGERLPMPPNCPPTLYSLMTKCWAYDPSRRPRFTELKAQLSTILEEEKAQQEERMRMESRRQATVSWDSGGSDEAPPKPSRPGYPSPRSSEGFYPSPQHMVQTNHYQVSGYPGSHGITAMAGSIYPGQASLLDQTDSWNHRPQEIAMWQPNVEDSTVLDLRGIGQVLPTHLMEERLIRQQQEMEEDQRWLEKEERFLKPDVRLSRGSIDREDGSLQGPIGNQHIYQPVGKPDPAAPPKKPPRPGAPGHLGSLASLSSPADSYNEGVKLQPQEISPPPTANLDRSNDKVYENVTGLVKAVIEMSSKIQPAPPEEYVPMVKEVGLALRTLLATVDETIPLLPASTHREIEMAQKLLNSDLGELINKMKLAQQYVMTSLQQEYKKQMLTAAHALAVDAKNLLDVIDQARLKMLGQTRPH
Tyrosine-protein kinase ABL1 (Homo sapiens), sequence (P00519 whole entry): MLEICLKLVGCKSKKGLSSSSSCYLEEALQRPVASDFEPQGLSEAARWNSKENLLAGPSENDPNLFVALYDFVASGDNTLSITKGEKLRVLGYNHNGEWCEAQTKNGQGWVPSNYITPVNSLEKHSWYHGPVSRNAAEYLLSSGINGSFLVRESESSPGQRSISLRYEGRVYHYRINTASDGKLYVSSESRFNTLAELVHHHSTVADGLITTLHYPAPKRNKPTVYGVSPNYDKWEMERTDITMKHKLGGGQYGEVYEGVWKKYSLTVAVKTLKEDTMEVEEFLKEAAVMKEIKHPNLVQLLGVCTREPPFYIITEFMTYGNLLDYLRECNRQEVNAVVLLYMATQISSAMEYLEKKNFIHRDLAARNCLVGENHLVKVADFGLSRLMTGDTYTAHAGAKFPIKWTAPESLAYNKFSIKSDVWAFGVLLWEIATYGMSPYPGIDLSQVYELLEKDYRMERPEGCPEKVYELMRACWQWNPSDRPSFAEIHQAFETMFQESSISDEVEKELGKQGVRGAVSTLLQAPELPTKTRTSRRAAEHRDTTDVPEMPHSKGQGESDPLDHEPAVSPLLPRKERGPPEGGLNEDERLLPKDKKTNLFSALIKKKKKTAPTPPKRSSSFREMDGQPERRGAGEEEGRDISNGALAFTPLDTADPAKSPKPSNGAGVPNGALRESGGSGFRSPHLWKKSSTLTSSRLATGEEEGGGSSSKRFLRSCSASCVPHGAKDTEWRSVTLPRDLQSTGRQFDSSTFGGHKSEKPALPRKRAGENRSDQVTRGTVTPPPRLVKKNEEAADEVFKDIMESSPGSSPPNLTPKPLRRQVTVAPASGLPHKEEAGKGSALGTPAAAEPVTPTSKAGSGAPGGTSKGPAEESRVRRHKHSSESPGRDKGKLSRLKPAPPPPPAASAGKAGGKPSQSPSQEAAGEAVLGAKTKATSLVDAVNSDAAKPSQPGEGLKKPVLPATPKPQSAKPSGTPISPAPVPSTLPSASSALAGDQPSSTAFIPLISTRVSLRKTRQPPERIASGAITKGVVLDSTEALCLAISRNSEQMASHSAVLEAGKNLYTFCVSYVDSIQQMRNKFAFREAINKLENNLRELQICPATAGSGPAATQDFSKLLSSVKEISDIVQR

- inhibition [1]: 59.5%
- inhibition [2]: 36.4%
- solubility [3]: 2 µM (≈ 1 µg/mL)
- inhibition [4]: 100%
- inhibition [5]: 8.2%
- IC50 (NCI-H716): 31.8 nM
- inhibition [6]: -0.1%
- inhibition [7]: 1.4%
- inhibition [8]: 0.3%
- efflux ratio at 2 h, 5 µM [9]: 1.1
- inhibition [10]: 1.1%
- inhibition [11]: 71.7%
- inhibition [12]: 60%
- inhibition [13]: 100%
- inhibition [14]: 22%
- inhibition [15]: 8.4%
- inhibition [16]: Active
SMILES: Cc1ccc(C(=O)Nc2cccc(C(F)(F)F)c2)cc1-c1ccc2c(-c3cnn(C4CC4)c3)n[nH]c2c1

From ChEMBL document CHEMBL4411287, “Discovery and optimization of a series of 3-substituted indazole derivatives as multi-target kinase inhibitors for the treatment of lung squamous cell carcinoma” (Eur J Med Chem, 2019)
